Measured values as given in ChEMBL document CHEMBL3271948, “Irreversible enzyme inhibitors. 200. Active-site-directed inhibitors of deoxycytidine kinase” (J Med Chem, 1977).
pIC50: −log10 of the molar value. In brackets after ≈: the same amount, converted by molar mass. Activity calls are given as the source filed them. No cut-off for these calls is given here.

Legend:
[1] = target: Deoxycytidine kinase (Rattus norvegicus) (UniProt P48769); assay: (§1) Irreversible inhibition of Walker 256 rat tumor deoxycytidine kinase by [3H]deoxycytidine binding assay
Procedure, shortened: (§2)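 Enzyme came from the 0–45% (NH4)2SO4 fraction of Walker 256 rat tumor, treated with 1 M HOAc. The assay contained [3H]deoxycytidine 0.025 mM, ATP 5 mM, MgCl2 5 mM and Tris pH 8.0 buffer 50 mM. Inhibitor was added in DMSO. Phosphorylated product was measured by adsorption to DEAE-cellulose filter disks. Inhibition was expressed as V0/V1, the uninhibited over the inhibited rate.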

[2] = target: Deoxycytidine kinase (Rattus norvegicus, UniProt P48769); assay: as §1; conditions: read-out: I50; procedure, shortened: as §2
[3] = target: Deoxycytidine kinase (Rattus norvegicus) (UniProt P48769); assay: Irreversible inhibition of Walker 256 rat tumor deoxycytidine kinase assessed as ratio of V0/V1 by [3H]deoxycytidine binding assay; procedure, shortened: as §2
[4] = Maximum solubility of the compound; assay type: physicochemical

Chain of Deoxycytidine kinase (P48769 whole entry): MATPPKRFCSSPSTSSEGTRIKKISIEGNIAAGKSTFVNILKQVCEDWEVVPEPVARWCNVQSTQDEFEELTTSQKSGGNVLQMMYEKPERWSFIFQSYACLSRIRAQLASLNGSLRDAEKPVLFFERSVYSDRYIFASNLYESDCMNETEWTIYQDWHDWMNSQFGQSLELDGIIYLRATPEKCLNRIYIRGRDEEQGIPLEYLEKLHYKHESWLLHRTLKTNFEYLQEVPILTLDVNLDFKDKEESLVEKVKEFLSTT
Chain of Deoxycytidine kinase (Rattus norvegicus) (P48769 whole entry): as above

| Compound | IC [1] [mM] | pIC50 [2] | Ratio [3] | inhibition [1] | solubility [4] [µM] |
| --- | --- | --- | --- | --- | --- |
| Nc1ccnc(OCc2ccccc2)n1 | 7.5 | 2.22 | 2.4 |  |  |
| O=c1nc(NCc2ccccc2)cc[nH]1 |  |  |  | inactive |  |
| Nc1ccnc(Oc2ccc(Cl)cc2)n1 | 5 | 2.30 | 2 |  |  |
| Nc1cc(OCc2ccccc2)[nH]c(=O)n1 |  |  |  | inactive |  |
| CCCCCOc1nccc(N)n1 | 10 | 2.15 | 3.6 |  |  |
| CC(C)CCn1ccc(N)nc1=O | 5 | 2.30 | 2 |  |  |
| Nc1cc[nH]c(=O)n1 | 10 |  | 1 |  |  |
| Nc1nc(=O)[nH]cc1-c1ccc(Cl)c(Cl)c1 |  |  |  | inactive |  |
| Nc1ccnc(SCCCCc2ccccc2)n1 |  | 3.00 | 1.5 |  | 500 (≈ 130 µg/mL) |
| Nc1ccn(CCCOc2ccccc2)c(=O)n1 | 2.5 | 2.60 | 2 |  |  |
| COc1ccc(-c2c[nH]c(=O)nc2N)cc1 |  |  |  | inactive |  |
| CCCCCNc1cc[nH]c(=O)n1 |  |  |  | inactive |  |
| CCCCNc1cc(N)nc(=O)[nH]1 |  |  |  | inactive |  |
| Nc1ccnc(SCc2ccc(Cl)cc2)n1 |  | 3.00 | 2 |  | 1000 (≈ 252 µg/mL) |
| Nc1ccnc(Sc2ccc3ccccc3c2)n1 |  | 3.30 | 2 |  | 500 (≈ 127 µg/mL) |
| Nc1ccn(CCCCc2ccccc2)c(=O)n1 |  | 3.00 | 2 |  | 1000 (≈ 243 µg/mL) |
| CSc1nc(N)cc(OCc2ccccc2)n1 |  |  |  | inactive |  |

| Compound | IC [1] [mM] | pIC50 [2] | Ratio [3] | inhibition [1] | solubility [4] [µM] |
| --- | --- | --- | --- | --- | --- |
| CCCOc1nccc(N)n1 | 5 |  | 1 |  |  |
| Nc1ccnc(SCCCOc2ccccc2)n1 |  | 2.70 | 1.5 |  | 1000 (≈ 261 µg/mL) |
| COCCOc1nccc(N)n1 | 5 |  | 1 |  |  |
| Nc1ccn(Cc2ccccc2)c(=O)n1 |  | 1.92 | 1.4 |  | 2500 (≈ 503 µg/mL) |
| Nc1ccn(CCOc2ccccc2)c(=O)n1 | 5 | 2.22 | 1.8 |  |  |
| Nc1cc(Nc2ccccc2)[nH]c(=O)n1 |  |  |  | inactive |  |
| CCCCCSc1nccc(N)n1 | 2.6 | 2.59 | 2 |  |  |
| Nc1ccn(-c2cccc3ccccc23)c(=O)n1 |  | 2.82 | 1.4 |  | 500 (≈ 119 µg/mL) |
| Nc1ccnc(SCc2ccccc2)n1 | 4 | 2.55 | 2.8 |  |  |
| O=C(Nc1ccnc(=O)[nH]1)c1ccccc1 |  |  |  | inactive |  |
| Nc1cc(OCc2ccccc2)ncn1 |  |  |  | inactive |  |
| CCCCCCCCOc1nccc(N)n1 |  | 3.00 | 1.5 |  | 250 (≈ 55.8 µg/mL) |
| Nc1cc(NCc2ccccc2)[nH]c(=O)n1 |  |  |  | inactive |  |
| Oc1nccc(Nc2ccccc2)n1 |  |  |  | inactive |  |
| CS(=O)(=O)c1nc(N)cc(OCc2ccccc2)n1 |  |  |  | inactive |  |
| CCCn1ccc(N)nc1=O | 5 | 1.92 | 1.4 |  |  |
| CC(=O)Nc1cc[nH]c(=O)n1 |  |  |  | inactive |  |
